Hits are enriched below; roughly 1.9% of the tested compounds scored in any of these assays.
Cneo AK release: causes C. neoformans cell lysis; adenylate kinase release luminescence, 4 h; normalised: neutral wells 0, clomiphene wells 100; lysis activity, % at 15 µM; 0.2% of 360,000 active; AID 651654;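 active = mean lysis activity across replicates of at least 80%, whatever share of replicates individually reach that level; inactive = mean lysis activity below 80%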
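Signal: Adenylate kinase release luminescence | Assay system: Log-phase Cryptococcus neoformans yeast cells | Input: Cells at 5 × 10^6 per mL | Buffer or medium: Fresh YPD growth medium | Compound: Single dose | Schedule: Static 4 h at 37 °C with compound, 1 h detection | Controls: Clomiphene | Read-out: Luminescence rise reflecting yeast cell lysis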
XiGFP reactiv: activators of X-chromosome reactivation in mouse fibroblasts; XiGFP mouse fibroblasts, % GFP-positive cells imaging, 3 d; cells co-treated with 5-aza-dC sensitizer; scaled so ellipticine positive control = 100%; 0.055% of 360,000 active; AID 743238; activation, % at 7.58 µM;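 active = mean normalized replicate activation at least 10% and every replicate at or above 10%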
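System: SV40-immortalized XiGFP fibroblast cells, line 68-5-11 / Incubation: 3-day compound exposure, then 15 min fixation at room temperature / Compound: single concentration per compound, delivered by pin transfer / Buffer or medium: DMEM plus 5-aza-dC sensitizer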
FN deposition inh: fibronectin deposition inhibition; AH1F fibroblasts, Alexa488-fibronectin deposition fluorescence, overnight; inhibition, % at 12.6 µM; 0.086% of 350,000 active;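 active = mean inhibition across replicates of 30% or more, regardless of how many single replicates reach that level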
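Material – AH1F fibroblast monolayer, labelled fibronectin deposition · Reagent – labelled fibronectin 24 nM · Timing – 1 h adhesion, overnight exposure · Measured by – fluorescence at 485 nm excitation, 525 nm emission · Read-out – inhibition of fibronectin deposition signal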
DENV2 CPE rescue: inhibitors of DENV2 cytopathic effect. DENV2-infected cells, cytopathic effect rescue, plate reader. CPE inhibition, % at 9.99 µM. 1.7% of 350,000 active; in the data active = CPE inhibition above about 20%, passing the limit was not always enough; tested in BHK-21 cells
PGC1a acetyl inh: modulators of PGC1a acetylation. U2OS PGC1a acetylation, AlphaScreen anti-acetyl-lysine; with virally co-expressed GCN5 acetyltransferase. inhibition, % at 15.6 µM. 0.17% of 350,000 active;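 active = every replicate shows inhibition of at least 40%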
F508del corr: correctors of CFTR F508del function in bronchial epithelial cells; CFBE cells, YFP halide quenching; stimulated with forskolin plus potentiator P3; % fluorescence drop versus neutral controls; activity (quench increase), % at 7.58 µM; 0.36% of 350,000 active; AID 720511;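 active = mean added fluorescence quench of at least 8% versus neutral control, with both replicates also reaching 8%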;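 also: cells transiently co-express mutant CFTR-F508del with the halide-sensitive YFP; corrector assay measuring rescue of mutant channel to the surface after 24 h compound exposure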
Large screens that a line does not name were inactive; ! = a repeat was not active.

NC(=O)[C@@H]1CC2(CC(c3cccc(NC(=O)COc4ccc(Cl)cc4)c3)=NO2)CN1C(=O)COc1ccc(Cl)cc1 (some centres not stated)	DENV2 CPE rescue inconclusive
O=C(C[C@H]1C/C=C\CC[C@H](Cc2ccc(F)cc2)C(=O)O[C@@H](c2ccccc2)CNC1=O)N[C@@H](CO)Cc1ccccc1	none (no result: DENV2 CPE rescue, PGC1a acetyl inh)
C[C@@H]1CCCCO[C@@H](CN(C)C(=O)CCCN(C)C)[C@H](C)CN([C@H](C)CO)C(=O)c2cc(NC(=O)Cc3ccccc3)ccc2O1	none
Nc1cc2nsnc2cc1Br	PGC1a acetyl inh 60 (no result: XiGFP reactiv, FN deposition inh, DENV2 CPE rescue, F508del corr)
Cc1ccc(S(=O)(=O)N(C)C[C@H]2Oc3c(NC(=O)Nc4ccc(F)cc4)cccc3C(=O)N([C@H](C)CO)C[C@H]2C)cc1	none (no result: FN deposition inh)
COc1ccc([C@H]2CC(=O)C=C(c3ccc4cc[nH]c4c3)C2)cc1	DENV2 CPE rescue 66
C[C@H]1CN([C@@H](C)CO)C(=O)c2cc(NC(=O)Nc3ccc(C(F)(F)F)cc3)ccc2O[C@H]1CN(C)Cc1ccncc1	DENV2 CPE rescue 20.6 (no result: XiGFP reactiv, FN deposition inh)
COc1ccccc1-c1ccc2c(c1)O[C@@H](CN(C)Cc1ccc3c(c1)OCO3)[C@@H](C)CN([C@@H](C)CO)S2(=O)=O	none (no result: FN deposition inh)
Cc1ccc(S(=O)(=O)Nc2cccc3c2O[C@@H](CN(C)Cc2ccc(Cl)c(Cl)c2)[C@@H](C)CN([C@H](C)CO)C3=O)cc1	none (no result: Cneo AK release, FN deposition inh, DENV2 CPE rescue)
CCCCn1c(N)c(N(CC(C)C)C(=O)c2cc(Cl)nc3ccccc23)c(=O)[nH]c1=O	none (no result: Cneo AK release, PGC1a acetyl inh)
Cn1c(NCc2ccccc2F)nc2cc(-c3ccsc3)sc2c1=O	F508del corr 8.1
CCCNC(=O)N1CC(=O)N2[C@H](C1)[C@H](c1ccc(-c3cccc(C)c3)cc1)[C@@H]2CO	none (no result: Cneo AK release, FN deposition inh)
COC(=O)c1ccc(C(=O)NC2CCCc3c2cnn3-c2ccc(C)c(C)c2)cc1 (configuration not stated)	DENV2 CPE rescue inconclusive, F508del corr 10 (no result: FN deposition inh)
COc1ccc(NC(=O)Nc2cccc3c2O[C@@H](CN(C)C(=O)Nc2ccc4c(c2)OCO4)[C@@H](C)CN([C@@H](C)CO)C3=O)cc1	DENV2 CPE rescue 27 (no result: FN deposition inh)
O=C(NCc1ccccc1)[C@@H]1C[C@H]1[C@@H](NP(=O)(c1ccccc1)c1ccccc1)c1ccccc1	none (no result: PGC1a acetyl inh)
COc1ccc(C#Cc2ccc3c(c2)O[C@H](CN(C)C(=O)Nc2cccc(OC)c2)[C@@H](C)CN([C@H](C)CO)S3(=O)=O)cc1	none
COC(=O)CCc1ccc(O)cc1	none (no result: XiGFP reactiv, FN deposition inh)
C[C@@H]1CCCCO[C@@H](CN(C)S(=O)(=O)c2cccs2)[C@H](C)CN([C@@H](C)CO)C(=O)c2cc(NC(=O)CCC(F)(F)F)ccc2O1	Cneo AK release 98 (no result: FN deposition inh)
CCCNC(=O)N1C[C@@H](O)COC[C@H]2O[C@H](CC(=O)N3CCN(C)CC3)CC[C@@H]21	Cneo AK release 105
C[C@@H]1CN([C@H](C)CO)C(=O)c2cc(C3=CCCCC3)cnc2O[C@H]1CN(C)C(=O)c1ccc2c(c1)OCO2	DENV2 CPE rescue 54
C[C@@H]1CN([C@@H](C)CO)C(=O)c2cc(Br)cnc2O[C@@H]1CN(C)S(C)(=O)=O	DENV2 CPE rescue 32.3!
COc1ccccc1C(=O)NCCC(=O)N1CCN(C(C)=O)CC1	DENV2 CPE rescue 50 (no result: Cneo AK release)
COc1ccc(CN(C)C[C@H]2OCCCC[C@@H](C)Oc3ccc(NC(=O)Nc4c(C)noc4C)cc3C(=O)N([C@@H](C)CO)C[C@H]2C)cc1	none (no result: FN deposition inh)
C[C@@H]1CCCCO[C@H](CN(C)Cc2ccc(C(=O)O)cc2)[C@H](C)CN([C@@H](C)CO)C(=O)c2cc(NC(=O)c3ccncc3)ccc2O1	DENV2 CPE rescue 32.1 (no result: FN deposition inh)
COc1ccc(-c2cnc3c(c2)C(=O)N([C@H](C)CO)C[C@H](C)[C@H](CN(C)Cc2ccc(F)cc2)O3)cc1	Cneo AK release 98.0 (no result: XiGFP reactiv, FN deposition inh, F508del corr)
C[C@@H]1CN([C@H](C)CO)S(=O)(=O)c2ccc(C#Cc3ccccc3)cc2O[C@@H]1CN(C)CC1CC1	none
CO[C@H]1CN(C)C(=O)c2ccc(NS(C)(=O)=O)cc2OC[C@H](C)N(C(=O)NC(C)C)C[C@@H]1C	none (no result: Cneo AK release)
O=C(C1CCOCC1)N1C[C@@H]2[C@H](c3ccccc31)[C@@H](CO)N2Cc1ccccc1Cl	none (no result: FN deposition inh)
COc1ccc2c3c([nH]c2c1)[C@@H](CO)N(C(=O)c1ccncc1)CC31CCN(C(=O)Nc2cccc(F)c2)CC1	none (no result: Cneo AK release, FN deposition inh, PGC1a acetyl inh)
C[C@H](CO)N1C[C@H](C)[C@H](CN(C)C(=O)Cc2ccccn2)Oc2ncc(C#CC3CC3)cc2C1=O	DENV2 CPE rescue 25 (no result: FN deposition inh)
COc1ccc2c3c([nH]c2c1)[C@H](CO)N(C)CC31CN(C(=O)C2CC2)C1	DENV2 CPE rescue 45 (no result: Cneo AK release)
CCC(=O)N1CCN(c2ccccc2NC(=S)NC(=O)c2cccc([N+](=O)[O-])c2)CC1	none (no result: Cneo AK release, PGC1a acetyl inh, F508del corr)
Cc1ccccc1/C=C/C(=O)c1ccc([N+](=O)[O-])o1	FN deposition inh 42 (no result: Cneo AK release, PGC1a acetyl inh)
CC(=O)N(C)C[C@@H]1Oc2cc(C#Cc3ccccn3)ccc2S(=O)(=O)N([C@H](C)CO)C[C@H]1C	none (no result: FN deposition inh)
C[C@@H]1CN([C@H](C)CO)C(=O)Cc2cc(NC(=O)Cn3cnnn3)ccc2O[C@@H]1CN(C)C(=O)Nc1ccc2c(c1)OCO2	none (no result: FN deposition inh)
Cc1ccc(OCCC(=O)NNC(=O)c2ccc(Br)cc2)cc1	F508del corr 8.6 (no result: PGC1a acetyl inh)
COc1ccc2oc(C(=O)OC(C)C(=O)N3CCC(C)CC3)c(C)c2c1 (configuration not stated)	DENV2 CPE rescue 34
C[C@@H]1CN([C@H](C)CO)C(=O)c2cc(C#CC3CC3)cnc2O[C@H]1CN(C)C(=O)Nc1ccccc1	DENV2 CPE rescue 31 (no result: FN deposition inh)
CN1c2ccc(-c3ccccc3F)cc2[C@H]2[C@H](CCN2S(=O)(=O)c2ccc(F)cc2)[C@H]1CO	DENV2 CPE rescue 65
CCCNC(=O)Nc1ccc2c(c1)OC[C@H](C)N(C(=O)c1ccccc1F)C[C@@H](C)[C@H](OC)CN(C)C2=O	DENV2 CPE rescue 40
Fc1cccc(CN2C[C@@H]3N[C@H](C2)C3c2ccc(-c3ccccc3)cc2)c1 (some centres not stated)	PGC1a acetyl inh 97! (no result: Cneo AK release)
COc1cccc(OC)c1NC(=O)C1CCCN1C(=O)NCc1ccccc1 (configuration not stated)	PGC1a acetyl inh 97 (no result: XiGFP reactiv, DENV2 CPE rescue, F508del corr)
O=C(NCc1ccccc1)[C@H]1CCCN1C(=O)[C@H]1CCCN1C(=O)c1ccc(Cl)cc1	DENV2 CPE rescue 44 (no result: Cneo AK release, PGC1a acetyl inh)
Cc1ccc(NS(=O)(=O)c2cccc(C(=O)NCCCn3ccnc3)c2)cc1	none (no result: Cneo AK release, PGC1a acetyl inh)
COc1ccc(S(=O)(=O)Nc2cccc3c2O[C@@H](CN(C)C(=O)Nc2c(C)noc2C)[C@@H](C)CN([C@@H](C)CO)C3=O)cc1	DENV2 CPE rescue 26 (no result: FN deposition inh)
Cc1ccc(S(=O)(=O)N(C)C[C@H]2Oc3c(cccc3N(C)C)C(=O)N([C@H](C)CO)C[C@H]2C)cc1	none
C[C@H]1CN([C@@H](C)CO)C(=O)c2cc(NC(=O)Nc3ccc4c(c3)OCO4)ccc2O[C@H]1CN(C)S(=O)(=O)c1ccc(Cl)cc1	none

High-throughput results as filed in PubChem BioAssay.
